# pIC50: −log10 of the molar value. The source made the active and inactive calls. The calls are words filed in the database; no cut-off is given here.
# Tests used:
# [1] = Volume of distribution at steady state in jugular and femoral vein precannulated Sprague-Dawley rat at 1 mg/kg, iv by LC/MS/MS analysis; assay type: ADME, organism-based; set-up: dose 1 mg/kg, route intravenous; conditions: in vivo, read-out: Vdss
# [2] = target: Cytochrome P450 3A4 (Homo sapiens, UniProt P08684); experiment: Inhibition of CYP3A4 in human liver microsomes using 7-benzyloxy-4-(trifluoromethyl)-coumarin as substrate after 30 mins by LC/MS/MS analysis; assay type: ADME, Microsome
# Chain of Cytochrome P450 3A4 (P08684 whole entry): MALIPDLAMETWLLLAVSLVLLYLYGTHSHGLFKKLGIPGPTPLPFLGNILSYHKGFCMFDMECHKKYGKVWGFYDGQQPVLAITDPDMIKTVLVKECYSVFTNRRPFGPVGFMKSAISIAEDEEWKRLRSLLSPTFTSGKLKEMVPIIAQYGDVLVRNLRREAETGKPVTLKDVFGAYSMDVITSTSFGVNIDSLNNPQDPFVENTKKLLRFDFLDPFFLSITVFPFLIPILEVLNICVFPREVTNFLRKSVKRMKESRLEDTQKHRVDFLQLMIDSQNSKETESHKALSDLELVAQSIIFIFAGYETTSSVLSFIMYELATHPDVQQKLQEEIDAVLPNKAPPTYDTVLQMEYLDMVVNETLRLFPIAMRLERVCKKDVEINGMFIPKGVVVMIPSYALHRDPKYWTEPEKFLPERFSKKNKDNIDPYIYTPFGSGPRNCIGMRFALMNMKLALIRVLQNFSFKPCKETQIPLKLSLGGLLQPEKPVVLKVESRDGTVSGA
# [3] = test system: Rattus norvegicus; experiment: Clearance in jugular and femoral vein precannulated Sprague-Dawley rat at 1 mg/kg, iv by LC/MS/MS analysis relative to hepatic blood flow; assay type: ADME, organism-based, Liver; set-up: dose 1 mg/kg, route intravenous; conditions: in vivo
# [4] = Mean resident time in jugular and femoral vein precannulated Sprague-Dawley rat at 1 mg/kg, iv by LC/MS/MS analysis; assay type: ADME, organism-based; set-up: dose 1 mg/kg, route intravenous; conditions: in vivo
# [5] = target: T1, Sodium/hydrogen exchanger 1 (Homo sapiens, UniProt P19634); experiment: Inhibition of NHE1 in human HT-29 cells assessed as intracellular pH change after 30 mins; assay type: cell-based
# T1 sequence (P19634 whole entry): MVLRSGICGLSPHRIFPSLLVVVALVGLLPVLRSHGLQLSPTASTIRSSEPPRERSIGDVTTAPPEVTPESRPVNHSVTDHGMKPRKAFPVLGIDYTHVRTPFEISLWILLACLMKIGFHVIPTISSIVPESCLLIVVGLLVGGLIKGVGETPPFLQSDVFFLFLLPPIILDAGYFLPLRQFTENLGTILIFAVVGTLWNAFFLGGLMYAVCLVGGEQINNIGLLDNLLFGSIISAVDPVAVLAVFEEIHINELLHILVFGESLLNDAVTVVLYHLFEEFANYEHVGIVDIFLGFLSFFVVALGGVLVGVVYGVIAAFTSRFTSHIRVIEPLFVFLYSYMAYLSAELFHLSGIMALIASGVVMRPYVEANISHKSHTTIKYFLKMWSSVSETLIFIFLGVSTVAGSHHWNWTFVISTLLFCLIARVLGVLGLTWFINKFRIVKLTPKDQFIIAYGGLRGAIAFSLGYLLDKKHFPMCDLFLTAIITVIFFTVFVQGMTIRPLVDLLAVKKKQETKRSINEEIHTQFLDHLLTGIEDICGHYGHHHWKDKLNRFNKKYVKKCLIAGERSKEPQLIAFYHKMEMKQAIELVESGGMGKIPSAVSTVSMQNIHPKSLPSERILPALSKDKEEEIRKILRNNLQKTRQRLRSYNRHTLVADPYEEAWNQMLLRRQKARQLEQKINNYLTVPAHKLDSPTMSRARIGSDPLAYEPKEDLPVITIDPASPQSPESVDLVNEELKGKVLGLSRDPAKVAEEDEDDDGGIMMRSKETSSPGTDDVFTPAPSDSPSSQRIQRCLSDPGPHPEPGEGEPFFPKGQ
# [6] = target: Cytochrome P450 2C19 (Homo sapiens, UniProt P33261); experiment: Inhibition of CYP2C19 in human liver microsomes using 7-ethoxy-3-cyanocoumarin as substrate after 45 mins by LC/MS/MS analysis; assay type: ADME, Microsome
# Chain of Cytochrome P450 2C19 (P33261 whole entry): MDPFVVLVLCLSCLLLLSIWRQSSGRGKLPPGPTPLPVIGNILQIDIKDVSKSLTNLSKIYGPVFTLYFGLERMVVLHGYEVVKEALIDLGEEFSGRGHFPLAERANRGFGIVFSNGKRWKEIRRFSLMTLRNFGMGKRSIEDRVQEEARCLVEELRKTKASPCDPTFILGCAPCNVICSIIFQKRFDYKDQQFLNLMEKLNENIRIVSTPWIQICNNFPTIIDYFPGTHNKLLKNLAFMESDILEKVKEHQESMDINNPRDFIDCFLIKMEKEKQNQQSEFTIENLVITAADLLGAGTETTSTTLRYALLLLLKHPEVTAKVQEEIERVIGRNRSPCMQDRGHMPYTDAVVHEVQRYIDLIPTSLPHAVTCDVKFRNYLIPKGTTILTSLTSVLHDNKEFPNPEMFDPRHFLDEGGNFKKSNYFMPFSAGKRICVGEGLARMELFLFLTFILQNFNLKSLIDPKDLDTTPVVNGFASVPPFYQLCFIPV
# [7] = Oral bioavailability in jugular and femoral vein precannulated Sprague-Dawley rat plasma at 5 mg/kg by LC/MS/MS analysis; assay type: ADME, organism-based
# [8] = Metabolic stability in rat liver microsomes at 1 uM up to 60 mins by LC/MS/MS analysis relative to hepatic blood flow; assay type: ADME, Microsome; conditions: read-out: Stability
# [9] = target: Voltage-gated inwardly rectifying potassium channel KCNH2 (Homo sapiens, UniProt Q12809); experiment: Inhibition of human ERG expressed in HEK 293 cells by PatchXpress assay; assay type: cell-based, HEK293
# Chain of Voltage-gated inwardly rectifying potassium channel KCNH2 (Q12809 whole entry): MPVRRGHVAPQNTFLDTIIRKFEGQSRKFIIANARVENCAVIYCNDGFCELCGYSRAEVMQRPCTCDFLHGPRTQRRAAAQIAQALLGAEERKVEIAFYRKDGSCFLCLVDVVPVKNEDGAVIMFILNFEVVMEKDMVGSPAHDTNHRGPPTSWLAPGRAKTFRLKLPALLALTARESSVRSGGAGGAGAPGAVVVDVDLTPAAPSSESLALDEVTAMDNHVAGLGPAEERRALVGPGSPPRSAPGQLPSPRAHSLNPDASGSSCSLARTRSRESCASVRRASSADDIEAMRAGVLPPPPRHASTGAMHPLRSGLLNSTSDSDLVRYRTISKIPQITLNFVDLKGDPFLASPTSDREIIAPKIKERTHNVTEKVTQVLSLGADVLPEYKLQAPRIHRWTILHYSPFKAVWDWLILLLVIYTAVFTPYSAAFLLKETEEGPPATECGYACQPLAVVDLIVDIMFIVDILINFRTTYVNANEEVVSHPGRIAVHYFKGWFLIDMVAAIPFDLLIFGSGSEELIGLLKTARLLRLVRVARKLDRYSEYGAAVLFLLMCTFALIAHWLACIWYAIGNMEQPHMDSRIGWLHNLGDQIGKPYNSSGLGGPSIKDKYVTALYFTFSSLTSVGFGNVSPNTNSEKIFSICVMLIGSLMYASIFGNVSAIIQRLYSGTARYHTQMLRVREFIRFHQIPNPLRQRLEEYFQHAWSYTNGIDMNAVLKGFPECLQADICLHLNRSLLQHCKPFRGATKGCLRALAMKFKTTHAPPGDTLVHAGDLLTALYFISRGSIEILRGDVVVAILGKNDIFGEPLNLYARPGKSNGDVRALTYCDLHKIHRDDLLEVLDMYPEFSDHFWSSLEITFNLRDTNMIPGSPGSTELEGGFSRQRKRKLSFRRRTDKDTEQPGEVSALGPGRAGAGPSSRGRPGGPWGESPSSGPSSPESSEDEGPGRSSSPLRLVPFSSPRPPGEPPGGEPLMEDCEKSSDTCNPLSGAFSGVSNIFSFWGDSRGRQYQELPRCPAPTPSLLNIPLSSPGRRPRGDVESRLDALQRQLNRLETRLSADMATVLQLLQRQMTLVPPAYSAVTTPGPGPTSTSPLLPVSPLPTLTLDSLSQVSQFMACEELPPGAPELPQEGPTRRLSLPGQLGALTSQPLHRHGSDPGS
# [10] = Oral bioavailability in overnight fasted Beagle dog at 5 mg/kg; assay type: ADME, organism-based, Canis lupus familiaris; conditions: in vivo
# [11] = test system: Canis familiaris; experiment: Clearance in overnight fasted Beagle dog at 1 mg/kg, iv relative to hepatic blood flow; assay type: ADME, organism-based, Canis lupus familiaris, Liver; set-up: dose 1 mg/kg, route intravenous; conditions: in vivo
# [12] = Permeability of the compound by PAMPA; assay type: ADME; conditions: read-out: permeability
# Summary of the method: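 Donor buffers were set to pH 5.0, 6.2 and 7.4 with NaOH, and ASB7.4 buffer was used as acceptor. Filters (0.45 pore, 125 μm thick) were lipid-coated. A 10 mM DMSO stock was diluted to 41.7 μM in donor buffer. The sandwich was incubated 4 h without stirring. Reference, donor and acceptor concentrations were read in duplicate by UV plate reader, and ratings were assigned from permeation velocity.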
# [13] = Mean resident time in overnight fasted Beagle dog at 1 mg/kg, iv; assay type: ADME, organism-based, Canis lupus familiaris; set-up: dose 1 mg/kg, route intravenous; conditions: in vivo
# [14] = target: Cytochrome P450 2D6 (Homo sapiens, UniProt P10635); experiment: Inhibition of CYP2D6 in human liver microsomes using 3-[2-(N,N-diethyl-N-methylamino)ethyl]-7- methoxy-4-methylcoumarin as substrate after 45 mins by LC/MS/MS analysis; assay type: ADME, Microsome
# Chain of Cytochrome P450 2D6 (P10635 whole entry): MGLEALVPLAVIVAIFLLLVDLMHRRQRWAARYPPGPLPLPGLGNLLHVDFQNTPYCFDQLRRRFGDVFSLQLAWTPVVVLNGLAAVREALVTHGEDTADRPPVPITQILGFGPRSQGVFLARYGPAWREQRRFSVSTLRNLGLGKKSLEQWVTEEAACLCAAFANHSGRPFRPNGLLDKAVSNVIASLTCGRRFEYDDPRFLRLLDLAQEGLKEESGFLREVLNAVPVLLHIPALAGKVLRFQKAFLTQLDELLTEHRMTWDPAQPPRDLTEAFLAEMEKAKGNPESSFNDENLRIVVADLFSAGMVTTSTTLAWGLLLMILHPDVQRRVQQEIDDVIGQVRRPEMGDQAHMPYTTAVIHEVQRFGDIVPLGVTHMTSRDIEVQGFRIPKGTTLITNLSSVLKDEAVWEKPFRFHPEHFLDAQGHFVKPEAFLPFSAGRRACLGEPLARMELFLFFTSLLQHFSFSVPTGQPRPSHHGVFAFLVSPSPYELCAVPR
# [15] = Metabolic stability in human liver microsomes at 1 uM up to 60 mins by LC/MS/MS analysis relative to hepatic blood flow; assay type: ADME, Microsome; conditions: read-out: Stability
# [16] = target: Cytochrome P450 2C9 (Homo sapiens, UniProt P11712); experiment: Inhibition of CYP2C9 in human liver microsomes using 7-methoxy-4-(trifluoromethyl)-coumarin as substrate after 45 mins by LC/MS/MS analysis; assay type: ADME, Microsome
# Chain of Cytochrome P450 2C9 (P11712 whole entry): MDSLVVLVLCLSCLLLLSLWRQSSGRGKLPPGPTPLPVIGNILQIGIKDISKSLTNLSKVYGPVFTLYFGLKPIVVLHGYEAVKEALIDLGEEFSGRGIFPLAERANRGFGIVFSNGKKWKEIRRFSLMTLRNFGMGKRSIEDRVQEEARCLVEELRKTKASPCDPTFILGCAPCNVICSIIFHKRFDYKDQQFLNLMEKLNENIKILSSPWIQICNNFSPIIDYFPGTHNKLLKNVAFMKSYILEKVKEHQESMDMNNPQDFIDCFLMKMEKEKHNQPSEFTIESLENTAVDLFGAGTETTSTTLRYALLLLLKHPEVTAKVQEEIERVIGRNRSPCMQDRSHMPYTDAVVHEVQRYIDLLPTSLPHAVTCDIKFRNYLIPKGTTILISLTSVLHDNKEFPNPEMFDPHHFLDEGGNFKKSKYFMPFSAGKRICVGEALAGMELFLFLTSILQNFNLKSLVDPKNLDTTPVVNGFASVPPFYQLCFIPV
# [17] = Volume of distribution at steady state in overnight fasted Beagle dog at 1 mg/kg, iv; assay type: ADME, organism-based, Canis lupus familiaris; set-up: dose 1 mg/kg, route intravenous; conditions: in vivo, read-out: Vdss
# [18] = target: T2, Sodium/hydrogen exchanger 3 (Homo sapiens) (UniProt P48764); experiment: Inhibition of NHE3 transfected in Chinese hamster PS120 assessed as intracellular pH change up to 16 uM; assay type: cell-based
# T2 sequence (whole entry): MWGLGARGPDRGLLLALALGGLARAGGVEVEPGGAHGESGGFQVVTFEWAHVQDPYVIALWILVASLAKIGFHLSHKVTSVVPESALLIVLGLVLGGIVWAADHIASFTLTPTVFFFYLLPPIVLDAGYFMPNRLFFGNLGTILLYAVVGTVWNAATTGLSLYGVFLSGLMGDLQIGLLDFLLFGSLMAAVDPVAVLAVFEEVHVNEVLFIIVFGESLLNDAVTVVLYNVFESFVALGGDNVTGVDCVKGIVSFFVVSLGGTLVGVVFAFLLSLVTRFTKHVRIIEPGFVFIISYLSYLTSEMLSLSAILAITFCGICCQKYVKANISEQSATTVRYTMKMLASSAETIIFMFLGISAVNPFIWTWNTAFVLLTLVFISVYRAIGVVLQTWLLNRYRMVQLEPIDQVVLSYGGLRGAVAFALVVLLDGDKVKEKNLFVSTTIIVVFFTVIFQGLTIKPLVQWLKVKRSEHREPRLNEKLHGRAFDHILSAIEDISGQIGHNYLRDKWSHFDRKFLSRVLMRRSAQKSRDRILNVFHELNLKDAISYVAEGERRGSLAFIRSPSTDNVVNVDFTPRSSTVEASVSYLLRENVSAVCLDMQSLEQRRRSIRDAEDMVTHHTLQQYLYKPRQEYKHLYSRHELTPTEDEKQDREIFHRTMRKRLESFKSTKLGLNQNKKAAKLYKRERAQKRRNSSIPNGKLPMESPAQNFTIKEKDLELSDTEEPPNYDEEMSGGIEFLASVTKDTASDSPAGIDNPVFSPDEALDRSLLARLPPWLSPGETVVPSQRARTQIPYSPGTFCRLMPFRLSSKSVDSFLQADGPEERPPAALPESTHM
# [19] = target: T1, Sodium/hydrogen exchanger 1; experiment: Inhibition of NHE1 in human HT-29 cells assessed as intracellular pH change after 30 mins in presence of plasma protein; assay type: cell-based
SMILES,Vd [1] [L/kg],pIC50 [2],CL [3] [%],MRT [4] [h],pIC50 [5],pIC50 [6],bioavailability [7] [%],"hepatic extraction ratio at 1 h, 1 µM [8]",pIC50 [9],bioavailability [10] [%],CL [11] [%],Papp [12] [×10⁻⁶ cm/s],MRT [13] [h],pIC50 [14],"hepatic extraction ratio at 1 h, 1 µM [15]",pIC50 [16],Vd [17] [L/kg],inhibition [18],inhibition [19]
N=C(N)NC(=O)c1ccc(N2CCN(C(=O)c3ccc[nH]3)CC2)c(C(F)(F)F)c1 [SABIPORIDE],1.3,5.15,24,1.3,7.55,5.05,42,–,–,–,–,–,–,–,–,–,–,–,–
N#Cc1cccc(C(=O)N2CCC(c3ccc(C(=O)NC(=N)N)cc3C(F)(F)F)CC2)c1,4.9,4.66,16,3.3,7.46,5.15,72,< 0.056,< 4.52,36,18,≥ 2,17,< 4.52,< 0.11,4.72,–,–,–
CCC(=O)N1CCC(c2ccc(C(=O)NC(=N)N)cc2C(F)(F)F)CC1,1,–,4.4,5.3,7.96,–,49,–,–,49,8.1,≥ 2,14,–,–,–,2,inactive,–
N=C(N)NC(=O)c1ccc(N2CCCC(NC(=O)c3ccc[nH]3)C2)c(C(F)(F)F)c1 (racemic),–,–,–,–,6.76,–,–,–,–,–,–,–,–,–,–,–,–,–,Active
N=C(N)NC(=O)c1cnn(-c2cccc3ncccc23)c1C1CC1 [ZONIPORIDE],2.8,–,105,0.6,–,–,5,–,–,–,–,–,–,–,–,–,–,–,–
CC(=O)N1CCC(c2cc(C)c(C(=O)NC(=N)N)cc2S(C)(=O)=O)CC1,1,–,47,0.36,7.82,–,4,–,–,–,–,–,–,–,–,–,–,–,–
COCC(=O)N1CCC(c2ccc(C(=O)NC(=N)N)cc2C(F)(F)F)CC1,1.3,< 4.52,21,1.4,8.00,5.10,–,0.36,< 4.52,–,–,≥ 2,–,< 4.52,0.06,4.60,–,–,–
CC(C)c1ccc(C(=O)NC(=N)N)cc1S(C)(=O)=O [CARIPORIDE],1.3,–,82,0.4,–,–,37,–,–,–,–,–,–,–,–,–,–,–,–
Cc1cc(-n2cccc2)c(S(C)(=O)=O)cc1C(=O)NC(=N)N [ENIPORIDE],0.5,–,28,0.4,–,–,65,–,–,–,–,–,–,–,–,–,–,–,–
N=C(N)NC(=O)c1ccc(N2CCC(NC(=O)c3ccc[nH]3)CC2)c(C(F)(F)F)c1,–,–,–,–,7.39,–,–,–,–,–,–,–,–,–,–,–,–,–,Active
CS(=O)(=O)c1ccc(C(=O)N2CCC(c3ccc(C(=O)NC(=N)N)cc3C(F)(F)F)CC2)cc1,–,–,66,–,7.82,< 4.52,15,–,–,–,–,< 2,–,< 4.52,–,< 4.52,–,–,–
CC(C)(C)C(=O)N1CCC(c2ccc(C(=O)NC(=N)N)cc2C(F)(F)F)CC1,1.8,–,29,1.5,7.14,–,–,–,–,–,–,≥ 2,–,< 4.52,–,4.77,–,–,–
CC(=O)N1CCC(c2cc(C)c(C(=O)NC(=N)N)cc2C(F)(F)F)CC1,–,–,–,–,8.30,–,–,–,5.15,–,–,–,–,–,–,–,–,–,–
N#Cc1ccc(C(=O)N2CCC(c3ccc(C(=O)NC(=N)N)cc3C(F)(F)F)CC2)cc1,6.5,4.96,19,8.5,–,4.82,–,0.2,5.40,–,–,≥ 2,–,< 4.52,< 0.11,4.89,–,–,–
N=C(N)NC(=O)c1ccc(N2CCC(NC(=O)c3ccc[nH]3)C2)c(C(F)(F)F)c1 (racemic),–,–,–,–,7.44,–,–,–,–,–,–,–,–,–,–,–,–,–,Active
Cn1ccnc1C(=O)N1CCC(c2ccc(C(=O)NC(=N)N)cc2C(F)(F)F)CC1,1.4,4.59,31,1,7.85,4.80,–,0.12,< 4.52,–,–,≥ 2,–,< 4.52,0.47,4.74,–,–,–
